Experimental data gathered from unrelated publications.
Compare with care: the assays were run in different laboratories.
Species: human
Sample: plasma

The Cmax of c1cc([C@H]2CC[C@]3(CC2)OO[C@]2(O3)C3CC4CC(C3)CC2C4)ccc1OCCN1CCOCC1 is reported as 732 ng/mL (oral; 400 mg; patients).
With C=C(C)[C@@H]1CC[C@]2(NCCN3CCS(=O)(=O)CC3)CC[C@]3(C)[C@H](CC[C@@H]4[C@@]5(C)CC=C(C6=CC[C@@](COc7ncccc7C#N)(C(=O)O)CC6)C(C)(C)[C@@H]5CC[C@]43C)[C@@H]12 the Cmax was 228 ng/mL (oral; 100 mg; single dose, fasted, tablet).
With C=CCNc1c(O)cc2c(O)c1C[C@@H](C)C[C@H](OC)[C@H](O)[C@@H](C)/C=C(\C)[C@H](OC(N)=O)[C@@H](OC)/C=C\C=C(/C)C(=O)N2 the Cmax was 7800 ng/mL (intravenous; 400 mg/m²; patients, infusion).
The Cmax of N=C(N)NCCC[C@@H](NC(=O)[C@@H](N)Cc1ccccc1)C(=O)N[C@@H](Cc1ccccc1)C(=O)N[C@@H](CCCCN)C(N)=O is reported as 726 ng/mL (subcutaneous; 15 mg; multiple doses, once daily, patients).
CN(C)CCc1c[nH]c2ccccc12 gave a Cmax of 20.8 ng/mL (intravenous; 9 mg; healthy volunteers, infusion).
For CC(=C/C=C/C(C)=C/C(=O)O)/C=C1\CCCc2ccccc21, the Cmax was ~70 ng/mL (oral; 20 mg; single dose, fasted, healthy volunteers).
The Cmax of CC[C@H](C)[C@H](NC(=O)[C@H](CC(C)C)NC(=O)[C@H](Cc1c[nH]c2ccccc12)NC(=O)[C@H](CCC(N)=O)NC(=O)[C@@H](NC(=O)[C@H](Cc1ccccc1)NC(=O)[C@H](C)NC(=O)[C@H](CCCCNC(=O)COCCOCCNC(=O)COCCOCCNC(=O)CC[C@H](NC(=O)CCCCCCCCCCCCCCCCCCC(=O)O)C(=O)O)NC(=O)[C@H](CCC(N)=O)NC(=O)[C@H](C)NC(=O)[C@@H](NC(=O)[C@H](CCCCN)NC(=O)[C@H](CC(=O)O)NC(=O)[C@H](CC(C)C)NC(=O)C(C)(C)NC(=O)[C@@H](NC(=O)[C@H](CO)NC(=O)[C@H](Cc1ccc(O)cc1)NC(=O)[C@H](CC(=O)O)NC(=O)[C@H](CO)NC(=O)[C@@H](NC(=O)[C@H](Cc1ccccc1)NC(=O)[C@@H](NC(=O)CNC(=O)[C@H](CCC(=O)O)NC(=O)C(C)(C)NC(=O)[C@@H](N)Cc1ccc(O)cc1)[C@@H](C)O)[C@@H](C)O)[C@@H](C)CC)[C@@H](C)CC)C(C)C)C(=O)N[C@@H](C)C(=O)NCC(=O)NCC(=O)N1CCC[C@H]1C(=O)N[C@@H](CO)C(=O)N[C@@H](CO)C(=O)NCC(=O)N[C@@H](C)C(=O)N1CCC[C@H]1C(=O)N1CCC[C@H]1C(=O)N1CCC[C@H]1C(=O)N[C@@H](CO)C(N)=O is reported as 77.8 ng/mL (subcutaneous; 0.5 mg; multiple doses, healthy volunteers).
The Cmax of Cc1ncc2n1-c1ccc(Cl)cc1C(c1ccccc1F)=NC2 is reported as 10.3 ng/mL (oral; 2 mg).
COc1ccc(C[C@@H]2NC(=O)[C@H]([C@@H](C)O)NC(=O)[C@@H]3[C@@H]4CCN3C(=O)[C@@H]3Cc5cn(c6ccc(F)cc56)CCCCCCN(Cc5ccc(cc5)CCNC(=O)[C@]5(C)CCCN5C2=O)C(=O)CCC(=O)N[C@@H](C)C(=O)N[C@H](CNC(=O)CCCCC[N+](C)(C)C)C(=O)N[C@@H](Cc2cccc(c2)CNC(=O)CO4)C(=O)N3)cc1 has a Cmax of 7.84 nM (oral; 200 mg; single dose).
